Assay [1] in a line: Her2 expression decrease, cell viability multiplex – SKBR3 breast tumor cells, AlphaScreen, ATP viability, primary screen (AID 461;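 active means Her2 level under about 52% in both replicate screens, with viability over 70% of control, limit read from the data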;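 on Her2 level: lower value means less Her2 protein in the cells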;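 on viability: percent of carrier control wells set as 100% viability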). The following applies: SKBR3 Her2 protein level, 18-24 h, measured here: SKBR3 viability, ATP luminescence, at 10 µM. (Bead proximity is the source of the signal in Alpha formats.)
For assay [2], the target named is Receptor tyrosine-protein kinase erbB-2 (Homo sapiens) (UniProt P04626). The assay is described as above. Particulars: 18-24 h, at 10 µM, stronger effect = lower value.
A short description of assay [3]: reduced viability of SK-BR-3 breast cancer cells – cell-based, 24 h, human, pilot screen (AID 572;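 active means viability at or below 10% of carrier control in both of two separate runs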;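 further: compound exposure lasted between 18 and 24 h rather than exactly 24 h; 100% = carrier-treated control wells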). The following applies: SK-BR-3 viability, CellTiter-Glo luminescence, at 10 µM, stronger effect = lower value. In general terms: ATP-based viability assays read luminescence as a measure of living cells.
A short description of assay [4]: HUVEC growth inhibition – cell-based, human, primary screen (AID 575).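 Further: 100% = median of untreated cell wells with 0.1% DMSO on each plate.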 Particulars: HUVEC proliferation, CellTiter-Glo luminescence, 72 h; at 10 µM; stronger effect = lower value. The gist of the method:
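Test system – primary HUVEC, no more than 12 passages · Dosing – one dose, 10 µM final, 0.1% DMSO · Times – 72 h treatment at 37 °C · Measured by – ATP-based CellTiter-Glo luminescent read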

Assay [5] can be described thus: H69AR cell proliferation blockers – human, duplicate replicates, primary screen (AID 580;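 active means viability at or under a set limit in both replicates, limit being median viability minus 3 SD, cut at about 48% in these data, passing the limit was not always enough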;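 further: 100% = mean luminescence of untreated wells and 0% = no signal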). The following applies: H69AR lung tumor cells viability, ATP luminescence, 72 h; at 10 µM; stronger effect = lower value.
A short description of assay [6]: MRP1 drug-resistance reversers in H69AR cells – cell-based, doxorubicin co-treatment, pilot screen (AID 601;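 active means viability loss from added drug above about 55%, and viability with drug at most 40%, in both replicates, limit read from the data, passing the limit was not always enough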). The following applies: CellTiter-Glo, 72 h, at 10 µM; for differential viability (reversal): stronger effect = higher value.
Assay [7] can be described thus: yeast transport mutant growth inhibition pilot in 384-well plates, post-Golgi transport modulator project (AID 636; in the data active means inhibition above about 31%). Particulars: absorbance 615 nm, about 18 h, stronger effect = higher value.
Assay [8] can be described thus: growth suppression of yeast trafficking mutant, preliminary HTS, modulators of trafficking downstream of Golgi apparatus project, 1536-format plate, OD 615 nm (AID 637; in the data active means inhibition above about 30%). The following applies: yeast transport mutant growth, absorbance 615 nm, 18 h; stronger effect = higher value.
Setting [9] is: H69AR cells + 2 uM doxorubicin, measured here: viability with 2 uM doxorubicin, stronger effect = lower value.
Setting [10] is: H69AR cells, compound alone cytotoxicity.

Molecules are shown by their SMILES. The source made the active and inactive calls.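 How the source made its calls, unless noted: active means viability at or below 30% in both replicate assays; inconclusive means viability at or below 30% in just one of the two assays; inactive means the rest.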

Receptor tyrosine-protein kinase erbB-2 (Homo sapiens), sequence (P04626 whole entry, looked up): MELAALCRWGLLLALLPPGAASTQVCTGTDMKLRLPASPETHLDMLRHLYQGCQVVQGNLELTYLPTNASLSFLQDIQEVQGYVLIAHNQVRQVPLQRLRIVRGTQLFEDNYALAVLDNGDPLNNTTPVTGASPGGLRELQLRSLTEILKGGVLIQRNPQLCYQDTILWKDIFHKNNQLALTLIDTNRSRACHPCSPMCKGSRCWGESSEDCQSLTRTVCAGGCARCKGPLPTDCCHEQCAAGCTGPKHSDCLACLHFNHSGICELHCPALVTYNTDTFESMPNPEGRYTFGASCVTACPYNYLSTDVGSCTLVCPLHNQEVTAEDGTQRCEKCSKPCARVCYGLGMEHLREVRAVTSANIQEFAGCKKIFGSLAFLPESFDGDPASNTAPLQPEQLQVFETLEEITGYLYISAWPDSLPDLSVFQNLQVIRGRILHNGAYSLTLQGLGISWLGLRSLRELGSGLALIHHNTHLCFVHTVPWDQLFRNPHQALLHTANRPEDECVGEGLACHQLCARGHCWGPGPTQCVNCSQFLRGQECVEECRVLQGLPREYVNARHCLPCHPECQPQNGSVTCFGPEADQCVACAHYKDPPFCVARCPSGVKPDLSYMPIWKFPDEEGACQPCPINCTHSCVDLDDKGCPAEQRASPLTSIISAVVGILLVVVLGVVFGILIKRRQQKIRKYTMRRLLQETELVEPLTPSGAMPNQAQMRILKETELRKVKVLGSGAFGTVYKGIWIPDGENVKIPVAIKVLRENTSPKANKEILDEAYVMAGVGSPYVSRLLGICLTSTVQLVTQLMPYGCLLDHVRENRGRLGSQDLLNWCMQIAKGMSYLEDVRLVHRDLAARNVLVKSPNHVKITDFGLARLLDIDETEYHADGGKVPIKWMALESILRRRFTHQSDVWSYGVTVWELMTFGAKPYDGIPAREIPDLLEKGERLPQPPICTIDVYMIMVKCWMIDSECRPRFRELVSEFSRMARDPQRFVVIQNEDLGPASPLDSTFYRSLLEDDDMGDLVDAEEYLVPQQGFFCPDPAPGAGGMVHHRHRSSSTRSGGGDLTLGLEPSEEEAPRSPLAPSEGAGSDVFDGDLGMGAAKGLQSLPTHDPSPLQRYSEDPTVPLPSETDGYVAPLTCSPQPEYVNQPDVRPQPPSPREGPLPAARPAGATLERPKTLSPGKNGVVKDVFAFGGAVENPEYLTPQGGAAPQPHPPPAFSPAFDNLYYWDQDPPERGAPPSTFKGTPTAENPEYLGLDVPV

The term viability denotes a read-out of living cells in per cent, often relative to untreated cells. A word on the inhibition: it is the change of the read-out against control, counted positive when it falls. With `COc1ccc(NC(=O)CCS(=O)(=O)c2ccc(OC)cc2)cc1`, the viability in assay [1] is 96%; in assay [3] it was 96% (inactive); in assay [4], 94.8% (inactive); in assay [5], 83.4% (inactive); in assay [6] (setting [9]), 93.2%; in assay [6] (setting [10]), 83.4%. Moreover, in assay [2], the Her2 level is 104% (inactive). For the same compound, the differential viability (reversal) in assay [6] (H69AR cells + 2 uM doxorubicin) is -9.78% (inactive). Moreover, the inhibition is -0.4% (inactive) in assay [7] and -7.26% (inactive) in assay [8].
On to `CC(=O)N(C)C1(c2nnnn2CCOC(=O)Nc2cccc3ccccc23)CCCC1`, for which the viability is 119% in assay [1]; 119% (inactive) in assay [3]; 83.9% (inactive) in assay [4]; 87.3% (inactive) in assay [5]; 84.1% in assay [6] (setting [9]); 87.3% in assay [6] (setting [10]). Further, in assay [2], the Her2 level was 85.5% (inactive). For the same compound, the differential viability (reversal) in assay [6] (H69AR cells + 2 uM doxorubicin) is 3.21% (inactive). In addition, the inhibition in assay [7] was -4.13% (inactive); in assay [8] it was 5.08% (inactive).
For the compound `COc1ccc(NC(=O)CSc2nnc(-c3ccccc3C)n2C)cc1`, the viability was 96.5% in assay [1]; 96.5% (inactive) in assay [3]; 113% (inactive) in assay [4]; 100% (inactive) in assay [5]; 86.4% in assay [6] (setting [9]); 100% in assay [6] (setting [10]). Besides, the Her2 level in assay [2] was 108% (inactive). Besides, the differential viability (reversal) in assay [6] (H69AR cells + 2 uM doxorubicin) is 13.8% (inactive). Also, the inhibition in assay [7] was -4.55% (inactive); in assay [8], -5.17% (inactive).
As to `COc1ccc(N2CCC(CNS(=O)(=O)c3cccc(C(F)(F)F)c3)C2)cc1` (stereo not given), the viability in assay [1] is 98%; in assay [3], 98% (inactive); in assay [4], 84.5% (inactive); in assay [5], 86.7% (inactive); in assay [6] (setting [9]), 88.9%; in assay [6] (setting [10]), 86.7%. In assay [2], the Her2 level is 95% (inactive). Besides, the differential viability (reversal) in assay [6] (H69AR cells + 2 uM doxorubicin) was -2.23% (inactive). In addition, the inhibition in assay [7] was -2.63% (inactive); in assay [8] it was 16.6% (inactive).
With `O=C(CN(C(=O)CCC(=O)Nc1nccs1)c1ccccc1F)NCC1CCCO1` (stereo not given), the viability in assay [1] is 110%; in assay [3], 110% (inactive); in assay [4], 105% (inactive); in assay [5], 100% (inactive); in assay [6] (setting [9]), 90.4%; in assay [6] (setting [10]), 100%. Moreover, the Her2 level in assay [2] is 104% (inactive). For the same compound, the differential viability (reversal) in assay [6] (H69AR cells + 2 uM doxorubicin) was 9.81% (inactive). Besides, the results for the inhibition in assay [7] and in assay [8] were -3.33% (inactive) and 13.1% (inactive), respectively.
On to `O=C(NCCCN1CCN(CCCNC(=O)c2ccc(F)cc2)CC1)c1ccc(F)cc1`, for which the viability is 92.5% in assay [1]; 92.5% (inactive) in assay [3]; 89.9% (inactive) in assay [4]; 94.6% (inactive) in assay [5]; 90% in assay [6] (setting [9]); 94.6% in assay [6] (setting [10]). In addition, in assay [2], the Her2 level is 98% (inactive). The differential viability (reversal) in assay [6] (H69AR cells + 2 uM doxorubicin) was 4.58% (inactive). In addition, the inhibition was -4.67% (inactive) in assay [7] and 0.81% (inactive) in assay [8].
As for `O=C(CCN1C(=O)COc2ccccc21)NCCCN1CCN(c2ccccc2F)CC1`, the viability was 105% in assay [1]; 105% (inactive) in assay [3]; 90.6% (inactive) in assay [4]; 84.6% (inactive) in assay [5]; 79% in assay [6] (setting [9]); 84.6% in assay [6] (setting [10]). Besides, in assay [2], the Her2 level was 118% (inactive). Further, the differential viability (reversal) in assay [6] (H69AR cells + 2 uM doxorubicin) was 5.56% (inactive). The figures for the inhibition in assay [7] and in assay [8] were -3.64% (inactive) and -2.5% (inactive), respectively.
`O=C(c1ccc(S(=O)(=O)N2CCOCC2)cc1)N(c1ccc(F)cc1)C1C=CS(=O)(=O)C1` (stereo not given): the viability in assay [1] is 97.5%; in assay [3], 97.5% (inactive); in assay [4], 75.1% (inactive); in assay [5], 97% (inactive); in assay [6] (setting [9]), 92.4%; in assay [6] (setting [10]) it was 97%. In addition, the Her2 level in assay [2] is 109% (inactive). Further, in assay [6] (H69AR cells + 2 uM doxorubicin), the differential viability (reversal) was 4.64% (inactive). For the same compound, the inhibition in assay [7] is -1.92% (inactive); in assay [8], -9% (inactive).
With `CCOC(=O)N1CCN(C(=O)c2ccc3nc4cc(Cl)ccc4c(=O)n3c2)CC1`, the viability was 91% in assay [1]; 91% (inactive) in assay [3]; 96% (inactive) in assay [4]; 91.1% (inactive) in assay [5]; 88.8% in assay [6] (setting [9]); 91.1% in assay [6] (setting [10]). Besides, the Her2 level in assay [2] is 95% (inactive). The differential viability (reversal) in assay [6] (H69AR cells + 2 uM doxorubicin) is 2.21% (inactive). The inhibition is -3.07% (inactive) in assay [7] and 2.1% (inactive) in assay [8].
Turning to `O=C(CSc1nnc(-c2ccc(Br)o2)n1Cc1ccccc1)c1ccccc1F`, the viability in assay [1] was 81.5%; in assay [3], 81.5% (inactive); in assay [4], 86.3% (inactive); in assay [5], 64.7% (inactive); in assay [6] (setting [9]), 75.9%; in assay [6] (setting [10]), 64.7%. Besides, the Her2 level in assay [2] was 91% (inactive). For the same compound, the differential viability (reversal) in assay [6] (H69AR cells + 2 uM doxorubicin) is -11.2% (inactive). Besides, the inhibition in assay [7] is 3.11% (inactive); in assay [8], -2.13% (inactive).
As for `CCCCCn1c(CN2CCN(C)CC2)nc2c1c(=O)n(C)c(=O)n2C`, the viability in assay [1] is 103%; in assay [3] it was 103% (inactive); in assay [4], 98.4% (inactive); in assay [5] it was 85.9% (inactive); in assay [6] (setting [9]), 92.5%; in assay [6] (setting [10]) it was 85.9%. In addition, the Her2 level in assay [2] was 103% (inactive). In addition, the differential viability (reversal) in assay [6] (H69AR cells + 2 uM doxorubicin) is -6.67% (inactive). The inhibition in assay [7] is -3.87% (inactive); in assay [8], -2.67% (inactive).
With `Cc1ccccc1-c1nc(Cc2ccccc2)no1`, the viability in assay [1] was 77.5%; in assay [3] it was 77.5% (inactive); in assay [4], 104% (inactive); in assay [5], 102% (inactive); in assay [6] (setting [9]), 82.5%; in assay [6] (setting [10]) it was 102%. The Her2 level in assay [2] was 97.5% (inactive). The differential viability (reversal) in assay [6] (H69AR cells + 2 uM doxorubicin) is 19.1% (inactive). Moreover, the inhibition in assay [7] was -0.51% (inactive); in assay [8] it was -3.33% (inactive).
For the compound `CCCC(=O)N1c2ccccc2NC2=C(C(=O)CCC2)C1c1ccc(F)cc1` (stereo not given), the viability in assay [1] is 98.5%; in assay [3], 98.5% (inactive); in assay [4] it was 96.9% (inactive); in assay [5] it was 91.6% (inactive); in assay [6] (setting [9]), 91.7%; in assay [6] (setting [10]) it was 91.6%. Moreover, in assay [2], the Her2 level was 78% (inactive). The differential viability (reversal) in assay [6] (H69AR cells + 2 uM doxorubicin) was -0.1% (inactive). Moreover, the inhibition in assay [7] is -0.14% (inactive); in assay [8], 3.81% (inactive).
Regarding `O=C(NCc1ccco1)C(c1ccco1)N(C(=O)Cn1nnc2ccccc21)c1ccc2c(c1)CCC2` (stereo not given), the viability in assay [1] is 95.5%; in assay [3], 95.5% (inactive); in assay [4] it was 89.7% (inactive); in assay [5], 99.8% (inactive); in assay [6] (setting [9]), 91.2%; in assay [6] (setting [10]) it was 99.8%. Also, the Her2 level in assay [2] is 92.5% (inactive). For the same compound, the differential viability (reversal) in assay [6] (H69AR cells + 2 uM doxorubicin) is 8.6% (inactive). Moreover, the inhibition in assay [7] is -2.8% (inactive); in assay [8] it was -5.97% (inactive).
`CCOc1ccc(C(=O)N2CCN(C(=O)c3ccco3)CC2)cc1OCC`: the viability in assay [1] is 110%; in assay [3] it was 110% (inactive); in assay [4], 85.8% (inactive); in assay [5] it was 94.3% (inactive); in assay [6] (setting [9]), 94%; in assay [6] (setting [10]), 94.3%. Also, the Her2 level in assay [2] is 85% (inactive). Also, the differential viability (reversal) in assay [6] (H69AR cells + 2 uM doxorubicin) was 0.255% (inactive). The inhibition in assay [7] was -3.47% (inactive); in assay [8] it was -0.79% (inactive).
`CCOC(=O)C1CCN(c2c(N(C)Cc3ccco3)c(=O)c2=O)CC1`: the viability is 78% in assay [1]; 78% (inactive) in assay [3]; 93% (inactive) in assay [4]; 104% (inactive) in assay [5]; 88.9% in assay [6] (setting [9]); 104% in assay [6] (setting [10]). The Her2 level in assay [2] is 105% (inactive). For the same compound, the differential viability (reversal) in assay [6] (H69AR cells + 2 uM doxorubicin) was 15% (inactive). The results for the inhibition in assay [7] and in assay [8] were 0.13% (inactive) and -5.5% (inactive), respectively.

(Values after PubChem BioAssay.)
